In PubChem BioAssay AID743238 (Broad Institute, 2013) one finds activation data, which are given here for 65 compounds.

The structures appear in SMILES notation. Hit rate of the full screen: of about 360,000 compounds, about 200 (0.056%) were called active.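 How the source made its calls: active means mean normalized replicate activation at least 10% and every replicate at or above 10%; inconclusive means only one of the two criteria met; inactive means mean below 10% and not all replicates reach 10%.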 This excerpt belongs to a sample that is enriched for actives.

A short description of the experiment: Xi reactivation inducers in mouse fibroblasts – imaging, XiGFP fibroblasts, GFP high-content imaging, set 2, primary screen (AID 743238).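 Further: 0% = median of on-plate neutral control wells and 100% = ellipticine 6 µM median.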 Conditions: % GFP-positive cells imaging, 3 d, at 7.58 µM, active compounds read high, cells co-treated with 5-aza-dC sensitizer, scaled so ellipticine positive control = 100%. The method in brief: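 material = 68-5-11 XiGFP fibroblast line | medium = DMEM plus 5-aza-dC sensitizer | schedule = 3 days compound exposure | benchmarks = positive control ellipticine, 6 µM final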
On to `CC(C)NC(=O)N1[C@H](C#N)[C@@H](c2ccc(-c3ccc(F)cc3)cc2)[C@H]1CO`, for which the activation was 0.054% (inactive).
The figure for `C[C@@H]1CN([C@@H](C)CO)C(=O)c2cc(NC(=O)Nc3cccc4ccccc34)ccc2O[C@@H](C)CCCCO[C@@H]1CN(C)S(=O)(=O)c1ccc(Cl)cc1` is 0.307% (inactive).
Consider `O=C(C[C@@H]1CC[C@@H](NS(=O)(=O)c2ccc(F)cc2)[C@H](CO)O1)NCc1ccc(Cl)c(Cl)c1`, for which the activation was 0.0265% (inactive).
For `CC[C@@H]1CC=CC[C@H](C)Oc2ccccc2C(=O)N(C)[C@H](Cc2ccccc2)C(=O)N1` (mixture of isomers) the value was 0.007% (inactive); for `CCCN(C)C[C@@H]1Oc2ncc(C#Cc3ccccc3)cc2C(=O)N([C@H](C)CO)C[C@@H]1C`, -0.009% (inactive); for `C[C@@H]1CN([C@@H](C)CO)C(=O)c2cc(C#CC3CCCCC3)cnc2O[C@@H]1CN(C)Cc1cncnc1`, -1.05% (inactive).
As to `Cc1ccc(NC(=O)c2cc([N+](=O)[O-])ccc2Cl)c(O)c1`, the activation was 0.0305% (inactive).
The figure for `Cc1c(/C=N\NC(=O)c2cc3ccccc3o2)c2ccccc2n1C` is 16.6% (active).
Turning to `C[C@@H]1CN([C@@H](C)CO)S(=O)(=O)c2ccc(Br)cc2O[C@@H]1CN(C)C(=O)CN(C)C`, the activation is 0.922% (inactive).
For `COc1cc(CN2CC3(CN(S(=O)(=O)c4cccs4)C3)c3c(n(C)c4cc(OC)ccc34)[C@H]2CO)cc(OC)c1` the value was 0.325% (inactive); for `C#Cc1cc(N2CCN(C(=O)c3ccoc3)CC2)n2nc(-c3cccc(Cl)c3)cc2n1`, 34% (active).
For `CC(C)NC(=O)N(C)C[C@@H]1Oc2c(cccc2N(C)C)C(=O)N([C@H](C)CO)C[C@@H]1C` the value was 0.155% (inactive).
The figure for `Cc1ccccc1-c1ccc([C@H]2[C@@H](CO)N3C(=O)CN(C(=O)c4cccnc4)C[C@@H]23)cc1` is 0.209% (inactive).
As to `C[C@@H]1CN([C@@H](C)CO)C(=O)c2cc(NS(=O)(=O)c3ccc(F)cc3)ccc2O[C@@H]1CN(C)C(=O)NC1CCCCC1`, the activation was 0.0955% (inactive).
The figure for `O=C(C[C@@H]1CC[C@H](NS(=O)(=O)c2ccc(F)cc2)[C@@H](CO)O1)NCc1ccccc1F` is -0.283% (inactive); for `O=C1C(Cl)=C(Oc2ccccc2)C(=O)c2ccccc21` it is 19.2% (active); for `C[C@@H]1CCCCO[C@H](CN(C)C(=O)Nc2cccc3ccccc23)[C@@H](C)CN([C@@H](C)CO)C(=O)c2cc(NC(=O)Nc3ccc(F)cc3)ccc2O1` it is -0.01% (inactive).
For `C[C@@H]1CCCCO[C@@H](CN(C)Cc2ccc(C(=O)Nc3ccccc3N)cc2)[C@H](C)CN([C@H](C)CO)C(=O)c2cc(N(C)C)ccc2O1` the value was 2.13% (inactive); for `Cc1cccc(N2CCN(C(C)C(=O)N3CCc4ccccc43)CC2)c1C` (stereo not given), 0.0055% (inactive); for `C[C@H]1CN([C@@H](C)CO)C(=O)Cc2cc(NC(=O)Cc3ccccc3)ccc2O[C@@H]1CN(C)S(=O)(=O)c1ccc(Cl)cc1`, -1.34% (inactive).
As to `N#C[C@@H]1[C@H](c2ccccc2-c2ccccc2F)[C@@H](CO)N1C(=O)C1CCOCC1`, the activation is 0.163% (inactive).
For `COc1ccc2c3c(n(C)c2c1)[C@H](CO)NCC31CN(S(=O)(=O)c2cccc(C)c2)C1` the value was 0.887% (inactive).
The figure for `CCCNC(=O)C[C@H]1C[C@@H]2c3cc(NC(=O)COC)ccc3O[C@@H]2[C@@H](CO)O1` is -0.017% (inactive).
The figure for `Cc1ccc(S(=O)(=O)Nc2ccc3c(c2)C(=O)N([C@@H](C)CO)C[C@H](C)[C@@H](CN(C)CC2CC2)O3)cc1` is -0.069% (inactive); for `C[C@@H](O)C#Cc1ccc([C@@H]2[C@@H](CO)N3CCCCN(C(=O)c4ccc(F)cc4)C[C@@H]23)cc1` it is 0.907% (inactive); for `CCCN1[C@H](CO)[C@H](c2ccc(C#CC3CCCCC3)cc2)[C@@H]1CNC(=O)C1CC1` it is 0.049% (inactive).
Take `C[C@H](CO)N1C[C@H](C)[C@@H](CN(C)S(=O)(=O)c2cccs2)Oc2ccc(NC(=O)Nc3ccc(C(F)(F)F)cc3)cc2CC1=O`: the activation was -0.017% (inactive).
The figure for `O=C(Nc1ccc(F)cc1)N1CC(=O)N2[C@H](CO)[C@H](c3ccc(C#Cc4ccccc4)cc3)[C@H]2C1` is 0.018% (inactive).
Take `CNc1cncc(-c2cccc(C(=O)N3CCOCC3)c2)n1`: the activation was 0.023% (inactive).
The figure for `O=C(Nc1ccccc1F)N[C@@H]1CC[C@H](CCNC(=O)C2CC2)O[C@@H]1CO` is 0.587% (inactive).
For `O=C(C[C@@H]1CC[C@H]2[C@@H](COC[C@@H](O)CN2CC2CC2)O1)NCc1ccc(Cl)cc1`, the activation is 0.122% (inactive).
For `O=C(C[C@@H]1C=C[C@H](NC(=O)Nc2ccccc2F)[C@H](CO)O1)NCc1ccc(F)cc1` the value was 0.215% (inactive).
Consider `C/C=C/c1ccccc1[C@H]1[C@@H](C#N)N(c2nc(CC)cs2)[C@@H]1CO`, for which the activation is -0.0085% (inactive).
For `N#CC1(Nc2ccc(-c3ccc(Cl)cc3)cc2)CCCC1` the value was -0.0155% (inactive).
The figure for `COc1ccc(N2C(=O)C3CCCN3C2c2cccc(OC)c2)cc1` (stereo not given) is 12.3% (active); for `CCC(=O)Nc1ccc2c(c1)C(=O)N(C)C[C@@H](OC)[C@@H](C)CN(C(=O)CN(C)C)[C@@H](C)CO2` it is 0.206% (inactive).
For `CCCC#Cc1cnc2c(c1)C(=O)N([C@H](C)CO)C[C@H](C)[C@@H](CN(C)C(=O)c1cccnc1)O2` the value was -0.912% (inactive); for `COc1ccc(NC(=O)N(C)C[C@H]2Oc3c(NC(=O)Nc4cccc5ccccc45)cccc3C(=O)N([C@@H](C)CO)C[C@H]2C)cc1`, -0.612% (inactive); for `COc1ccc(S(=O)(=O)Nc2ccc3c(c2)CC(=O)N([C@@H](C)CO)C[C@@H](C)[C@H](CN(C)S(=O)(=O)c2ccccc2)O3)cc1`, 0.178% (inactive).
For the compound `CC(C)CC#Cc1cnc2c(c1)C(=O)N([C@H](C)CO)C[C@H](C)[C@H](CN(C)CC1CCOCC1)O2`, the activation was 0.516% (inactive).
The figure for `Cc1noc(C)c1NC(=O)N(C)C[C@@H]1Oc2c(NC(=O)C3CCCCC3)cccc2C(=O)N([C@H](C)CO)C[C@@H]1C` is -0.974% (inactive).
As to `C[C@@H]1CN([C@@H](C)CO)C(=O)c2cc(NC(=O)Nc3cccc4ccccc34)ccc2O[C@H]1CN(C)Cc1ccc(Oc2ccccc2)cc1`, the activation is 0.262% (inactive).
The figure for `O=C(c1ccncc1)N1C[C@H]2[C@@H](c3ccccc31)[C@H](CO)N2C(=O)Nc1ccc(F)cc1` is 0.255% (inactive).
The figure for `CCS(=O)(=O)N1CC(=O)N2[C@H](C1)[C@@H](c1ccc(C#Cc3ccc(F)cc3)cc1)[C@@H]2CO` is 0.458% (inactive); for `COc1ccc2c3c(n(C)c2c1)[C@H](CO)N(C(C)=O)CC31CN(Cc2ccc(Cl)cc2)C1` it is -0.0005% (inactive).
Regarding `CN(C)CCCNC(=O)C[C@@H]1C=C[C@H](NC(=O)c2ccccc2F)[C@H](CO)O1`, the activation is -0.107% (inactive).
As to `Cc1ccccc1S(=O)(=O)N1C[C@H](O)COC[C@H]2O[C@H](CC(=O)N3CCCCC3)CC[C@@H]21`, the activation was 0.037% (inactive).
For `C[C@H](CO)N1C[C@H](C)[C@H](CN(C)C(=O)c2ccncc2)Oc2cc(C#CC3(O)CCCC3)ccc2S1(=O)=O` the value was 0.469% (inactive); for `O=C(C[C@@H]1CC[C@@H]2[C@H](COC[C@H](O)CN2C(=O)C2CC2)O1)NCc1ccncc1`, 0.085% (inactive); for `O=C(c1ccncc1)N1CC(=O)N2[C@H](C1)[C@@H](c1ccc(C#CCC3CCCC3)cc1)[C@@H]2CO`, 0.192% (inactive).
The figure for `O=C(C[C@@H]1C[C@H]2c3cc(NC(=O)NC4CCCC4)ccc3O[C@H]2[C@H](CO)O1)NCc1cc(F)ccc1F` is 0.0125% (inactive).
Turning to `CNC(=O)C[C@H]1CC[C@@H]2[C@H](COc3ccc(NC(=O)Nc4cccc(F)c4)cc3C(=O)N2C)O1`, the activation is 0.022% (inactive).
For `CCS(=O)(=O)N1[C@H](CO)[C@@H](c2ccccc2)C12CN(C(=O)c1ccccc1F)C2` the value was 0.139% (inactive); for `C[C@H]1CN([C@@H](C)CO)C(=O)c2ccccc2-c2ccccc2CO[C@H]1CN(C)Cc1ccc(-c2ccccc2)cc1`, 0.132% (inactive).
With `CC(C)(C)n1nc2c(c1NC(=O)c1cc3ccccc3o1)CSC2`, the activation is 0% (inactive).
The figure for `COc1ccc(NC(=O)Nc2ccc3c(c2)CC(=O)N([C@@H](C)CO)C[C@@H](C)[C@H](CN(C)C(=O)NC2CCCCC2)O3)cc1` is -0.248% (inactive); for `COc1cccc(S(=O)(=O)N[C@H]2C=C[C@@H](CC(=O)NCc3ccccc3)O[C@@H]2CO)c1` it is -0.504% (inactive); for `N#C[C@@H]1[C@H](c2ccccc2-c2cccc(F)c2)[C@@H](CO)N1C(=O)C1CCCC1` it is 0.007% (inactive).
Regarding `Cc1ccccc1CN(C)C[C@H]1OCc2cn(nn2)CCCC(=O)N([C@@H](C)CO)C[C@H]1C`, the activation is 0.238% (inactive).
For `C[C@H](O)C#Cc1ccc2c(c1)O[C@@H](CN(C)Cc1cccnc1)[C@H](C)CN([C@H](C)CO)S2(=O)=O`, the activation was 0.253% (inactive).
The figure for `CN1C(=O)c2cc(NC(=O)c3ccc(Cl)cc3)ccc2OC[C@H]2O[C@H](CC(=O)O)CC[C@H]21` is 0.521% (inactive).
For `COc1cccc(-c2cnc3c(c2)C(=O)N([C@H](C)CO)C[C@H](C)[C@H](CN(C)Cc2ccncc2)O3)c1` the value was 0.983% (inactive); for `O=C(CC1CC1)N1[C@@H](CO)[C@H](c2ccccc2)C12CN(Cc1cccnc1)C2`, 0.0215% (inactive); for `C[C@@H](NC(=O)C[C@H]1CC[C@H]2[C@H](COc3ccc(NS(=O)(=O)c4ccc(Cl)cc4)cc3C(=O)N2C)O1)c1ccccc1`, -0.013% (inactive).
The figure for `O=C(C[C@@H]1CC[C@@H](NC(=O)C2CCOCC2)[C@H](CO)O1)NCC1CC1` is -0.115% (inactive).
